FN deposition inh: inhibitors of fibronectin matrix deposition, primary screen, AH1F cells, Alexa488-fibronectin fluorescence, plate reader; AH1F fibroblasts, overnight; inhibition, % at 12.6 µM; 350,000 compounds, 0.086% hits; AID 743247, 2014;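 active = mean inhibition across replicates of 30% or more, regardless of how many single replicates reach that level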;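 note: positive control wells lacked labelled fibronectin entirely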
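Test system: AH1F fibroblast monolayer depositing Alexa488-labelled fibronectin into matrix. Input: 10000 cells per well. Technique: fluorescence, ex 485 nm, em 525 nm. Buffer or medium: DMEM plus 2% serum, read in PBS. Timing: 1 h cell adhesion before compound, then overnight fibronectin incubation. Compound: single dose, pinned. Read-out basis: inhibition from reduced deposited-fibronectin fluorescence.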
SR-BI DiI inh: inhibitors of SR-BI mediated HDL lipid uptake, primary screen, ldlA[mSR-BI] cells, fluorescence, single point; inhibition, % at 12.5 µM; Scavenger receptor class B member 1 (Mus musculus), Q61009; 320,000 compounds, 0.96% hits; ldlA[mSR-BI] CHO cells, DiI-HDL uptake fluorescence, 3 h;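 active = mean replicate inhibition of at least 70% and a set share of replicates each scoring 70 or more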;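 note: 0% = median of neutral control wells and 100% = median of positive control wells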
Target sequence (Q61009 whole entry, looked up): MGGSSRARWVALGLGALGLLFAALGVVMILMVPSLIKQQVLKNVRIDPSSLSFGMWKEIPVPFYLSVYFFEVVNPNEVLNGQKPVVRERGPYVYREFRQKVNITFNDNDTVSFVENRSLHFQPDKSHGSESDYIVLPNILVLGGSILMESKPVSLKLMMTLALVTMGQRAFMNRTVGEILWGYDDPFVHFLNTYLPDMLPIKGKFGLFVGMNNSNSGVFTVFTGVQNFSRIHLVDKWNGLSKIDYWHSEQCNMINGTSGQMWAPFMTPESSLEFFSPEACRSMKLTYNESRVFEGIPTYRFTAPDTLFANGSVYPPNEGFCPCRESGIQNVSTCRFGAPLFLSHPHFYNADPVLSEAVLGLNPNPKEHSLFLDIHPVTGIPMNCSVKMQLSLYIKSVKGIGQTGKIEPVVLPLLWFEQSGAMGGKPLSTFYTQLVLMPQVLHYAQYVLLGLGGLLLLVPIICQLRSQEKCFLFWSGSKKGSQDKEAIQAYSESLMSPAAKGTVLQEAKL
Efflux pump inh: inhibitors of Candida efflux pumps in yeast, primary screen, S. cerevisiae, Nile Red, multiplex. 330,000 compounds, 0.44% hits. inhibition, % at 10 µM. S. cerevisiae Candida pump triplex. AID 485275, 2010;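 active = plate passing quality check with inhibition over a set limit, or well fluorescence over plate mean plus 4 SD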;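 note: Nile Red retained in pooled yeast measured as flow cytometry median fluorescence; 0% = buffer negative control and 100% = Enniatin B positive control; higher means more Nile Red kept so more efflux inhibition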
SR-BI DiI-HDL act: activators of SR-BI mediated DiI-HDL uptake, primary screen, ldlA[mSR-BI] CHO cells, DiI fluorescence. 320,000 compounds, 0.096% hits. 3 h; 100 = double the neutral-control signal. activation, % at 12.5 µM. AID 504775, 2011;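 active = mean replicate activation of at least 60% and every replicate at or above 60%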;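 note: 0% = median plate neutral-control signal and 100% = twice that signal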
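System: LDL receptor-deficient CHO ldlA cells overexpressing murine SR-BI | Timing: 3 h uptake period with compound, 37 °C | Medium: HEPES-buffered (25 mM, pH 7.4) F12 plus 0.5% BSA | Dosing: Single-point compound dose | Signal: Bottom-read fluorescence, 550/595 nm | Read-out: Retained DiI signal reflecting DiI-HDL uptake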
CaV13 ICDI inh: Primary screen for inhibitors of IQ motif and Ca2+-dependent inactivation inhibitor domain binding in CACNA1D, Förster resonance energy transfer in living cells, …. inhibition, % at 12.3 µM. HEK cells, CFP/YFP FRET ICDI-IQ, plate reader, 10 min; percent FRET-ratio fall versus neutral wells. 340,000 compounds, 0.098% hits. AID 743397;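 active = mean replicate inhibition of at least 30% and at least 1% of replicates passing that level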;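 note: 0% = median of the neutral control wells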
Yeast cmpd fluor: compound fluorescence in yeast efflux pump counter-screen; fluorescence ratio to DMSO, % at 10 µM; S. cerevisiae AD/pABC3, flow cytometry; shares compounds with Efflux pump inh; 1,700 compounds, 4% hits;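 active = fluorescence ratio to DMSO above its plate's cutoff, the plate mean ratio plus 5 SD, cut at about 210% in these data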;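 note: unstained yeast with no Nile Red so the signal is compound autofluorescence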
Mdr1 pump inh: inhibitors of Candida albicans Mdr1 efflux, confirmation, flow cytometry, singleplex, Cherry Pick1 set; shares compounds with Efflux pump inh; S. cerevisiae AD/CaMDR1, Nile Red efflux; inhibition, % at 10 µM; 1,700 compounds, 1% hits; AID 588518, 2011; in the data active = inhibition above about 26%;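 note: 0% = DMSO vehicle and 100% = reference inhibitor; higher means more Nile Red retained so more efflux inhibition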
Cdr2 pump inh: inhibitors of Candida albicans Cdr2 efflux pump, confirmation, S. cerevisiae AD/CaCDR2, flow cytometry, cherry pick 1, singleplex | shares compounds with Efflux pump inh | Nile Red retention | Nile Red retention ratio vs DMSO, % at 10 µM | 1,700 compounds, 4% hits; in the data active = Nile Red retention ratio vs DMSO above about 190%;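 note: higher ratio means more blocking of Cdr2 efflux of the dye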
CaCdr1 efflux inh: inhibitors of Candida albicans Cdr1 efflux pump, confirmation, S. cerevisiae AD/CaCDR1, flow cytometry, cherry pick 1, singleplex. Nile Red efflux. 1,700 compounds, 1% hits. AID 588522, 2011. inhibition, % at 10 µM. shares compounds with Efflux pump inh;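 active = inhibition above the screen-wide mean plus twice its standard deviation, cut at about 32% in these data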
The depositor's hits bear a star; . = not tested or not shown. Only some compounds are listed: those with a hit (about 1.2% of all), similar ones and a draw of the others.

SMILES	FN deposition inh	SR-BI DiI inh	Efflux pump inh	SR-BI DiI-HDL act	CaV13 ICDI inh	Yeast cmpd fluor	Mdr1 pump inh	Cdr2 pump inh	CaCdr1 efflux inh
Cc1nnsc1-c1nnc(SCC(=O)c2ccc(C#N)cc2)n1C1CC1	4	-1	0.6*	1	-4	107	0	108	0
C=CCn1c(SCc2cc(=O)n3ccsc3n2)nc2ccccc2c1=O	-1	-1	0.5*	1	-3	90	0	100	0
Nc1ccn(CC(=O)NCCc2ccccn2)c(=O)n1	-12	-8	2.8*	8	-10	100	0	104	0
N#C/C(=C\c1ccc(N2CCOCC2)o1)c1nc2ccccc2[nH]1	.	15	0	-15	.	.	.	.	.
CC(C)(C)OC(=O)NCc1ccc(NC(=O)c2nc[nH]c2C(=O)NCCCCCCNC(=O)c2[nH]cnc2C(=O)Nc2ccc(CNC(=O)OC(C)(C)C)cc2)cc1	0	9	1.8*	7	-5	106	1	123	2
COc1ccc(-c2nc3ccccc3c(=O)n2CCOc2cc(C)ccc2C)cc1	-6	22	0.7*	-22	-14	102	0	112	0
Cc1cccc(C)c1NC(=O)COC(=O)CCc1ccc(S(=O)(=O)N2CCCCC2)cc1	-1	-8	19*	8	-2	101	0	98	0
Cc1ccc(-c2c[n+](Cc3ccc(Cl)c(Cl)c3)c3n2CCC3)cc1	-13	10	18*	-10	-6	79	0	87	0
CO[C@H]1CN(C)C(=O)c2ccc(NC(=O)C3CCCC3)cc2OC[C@H](C)N(C(C)=O)C[C@H]1C	-33	.	.	.	.	.	.	.	.
COc1ccc(-c2cc(C(F)(F)F)n3nc(C(=O)N(C)Cc4ccccc4)cc3n2)cc1OC	-2	.	1.4*	.	-2	96	0	97	0
CCCNC(=O)c1ccc(N2CCC3(CC2)CC(c2cccc(Br)c2)=NO3)c([N+](=O)[O-])c1	0	62	0	-62	-9	.	.	.	.
Cc1cccn2c(=O)c(/C=C(\C#N)C(N)=O)c(N3CCN(c4ccccc4)CC3)nc12	.	-13	0	13	-2	.	.	.	.
Oc1ccc(C[C@@H](CN2CCCC2CN2C(=S)NC[C@@H]2Cc2ccccc2)N2C[C@H](Cc3ccccc3)N(CC3CCCCC3)C2=S)cc1 (some centres not stated)	-15	.	.	.	-3	.	.	.	.
COc1ccccc1Nc1nc(-c2ccccc2)nc2ccccc12	-1	56	0	-56	-9	.	.	.	.
COc1ccc(-c2csc(N3CCN(c4cc5c(cc4Cl)nc(-c4ccncc4)n5CCOCCO)CC3)n2)cc1	5	61	0	-61	-9	.	.	.	.
CC(=O)Nc1cccc2c1O[C@H](CN(C)C(C)=O)[C@H](C)CN(C)C2=O	-8	.	.	.	.	.	.	.	.
C=CCn1c(SCc2ccc(C(=O)OC)cc2)nnc1-c1sc(N)nc1C	2	7	15*	-7	-4	106	0	101	0
CCOc1ccc(S(=O)(=O)N(C(=O)c2ccco2)c2cc3sc(=O)oc3c3ccccc23)cc1	-10	-30	2.0*	30	-6	109	0	108	0
Cc1cccc(C)c1NC(=O)c1nc(S(=O)(=O)Cc2ccccc2)ncc1Cl	4	-1	0	1	-7	.	.	.	.
CO[C@@H]1CN(C)C(=O)c2ccc(NC(=O)c3nc4ccccc4s3)cc2OC[C@H](C)NC[C@H]1C	11	.	.	.	.	.	.	.	.
Cc1ccc(Cn2nnc3c(=O)[nH]c(C4CCN(S(=O)(=O)c5cc(C)ccc5C)CC4)nc32)cc1	.	-9	0	9	.	.	.	.	.
COC(=O)c1ccc(CN2CC(=O)N3[C@H](CO)[C@H](c4ccc(-c5cccnc5)cc4)[C@H]3C2)cc1	1	.	.	.	.	.	.	.	.
Cc1nnc(SCc2cc(=O)[nH]c(Nc3nc(C)c4cc(C)c(C)cc4n3)n2)s1	-12	6	1.6*	-6	-5	106	0	102	0
C[C@@H]1CN([C@H](C)CO)C(=O)c2cccc(NC(=O)NC3CCCCC3)c2O[C@@H]1CN(C)C(=O)Nc1cccc2ccccc12	-1	.	.	.	.	.	.	.	.
COc1ccc(C(=O)Nc2ccc(NC(=O)c3cccc(OC)c3)cn2)cc1	-5	62	0	-63	-3	.	.	.	.
SMILES	FN deposition inh	SR-BI DiI inh	Efflux pump inh	SR-BI DiI-HDL act	CaV13 ICDI inh	Yeast cmpd fluor	Mdr1 pump inh	Cdr2 pump inh	CaCdr1 efflux inh
COc1cc(/C=C2/CC/C(=C/c3ccc(O)c(OC)c3)C2=O)ccc1O	7	.	0.5*	.	-14	116	0	100	0
C[C@@H]1CC=CCCNC(=O)[C@H](C)N(C)C(=O)c2ccccc2O1 (mixture of isomers)	-2	.	.	.	.	.	.	.	.
CCN1/C(=C/c2cc[n+](CCCS(=O)(=O)[O-])c3ccccc23)Sc2ccccc21	6	-11	0	11	-2	.	.	.	.
Cc1ccc(C(=O)OCC(=O)NCC2COc3ccccc3O2)cc1 (configuration not stated)	-8	-26	0.9*	26	-2	119	1	114	0
O=C(O)CCCN1C(=O)/C(=C\c2ccc(-c3nc4ccccc4s3)o2)SC1=S	-2	1	1.1*	-1	-18	106	0	180	0
CC(C)(C)c1nnc(NC(=O)COc2ccc3c(c2)OCO3)s1	-5	-4	0	4	-2	112	0	97	0
CN1CCN(c2ccc(C(=O)c3ccc(Br)cc3)cc2[N+](=O)[O-])CC1	.	27	33*	-27	8	104	0	92	0
COc1ccc(/C(N)=N/OC(=O)Cc2cccs2)cc1OC	-8	-9	6.7*	9	-4	99	0	87	0
